Source: PubChem BioAssay (Broad Institute)
Rows were chosen to be rich in hits. Some 2.9% of all compounds tested hit in one or more screens of this group.
CDK5 p35 inh = blocks human CDK5/p35 kinase activity. Recombinant CDK5/p35, ADP-Glo luminescence, 60 min. inhibition, % at 10 µM. 330,000 compounds, 0.01% hits. AID 488839;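 active = highest replicate inhibition of at least 50% and at least 75% of replicates reaching 50%; inconclusive = only one of the two criteria met; inactive = both criteria failed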;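 also: plate controls were DMSO neutral control for no effect and GW8510 at 10 µM for full effect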
Cneo AK release = causes C. neoformans cell lysis. adenylate kinase release luminescence, 4 h; normalised: neutral wells 0, clomiphene wells 100. lysis activity, % at 15 µM. 360,000 compounds, 0.2% hits. AID 651654;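 active = mean lysis activity across replicates of at least 80%, whatever share of replicates individually reach that level; inactive = mean lysis activity below 80%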
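Material – Cryptococcus neoformans yeast cells · Quantity – 5 × 10^6 yeast cells/mL · Buffer or medium – YPD medium · Compound – single dose · Timing – 4 h static compound exposure, 37 °C, read 1 h post-reagent · Signal – adenylate kinase release luminescence · Read-out basis – lysis from increased AK signal · Benchmarks – Clomiphene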
HIV Env fusion = HIV envelope-mediated fusion inhibition | HeLa-JRFL Env/CEM21 cell fusion, luciferase | AID 651610 | 360,000 compounds, 1.1% hits | inhibition, % at 12.3 µM;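 active = mean replicate inhibition score of at least 50 and every replicate individually at or above 50; inconclusive = only one of the two criteria met; inactive = mean below 50 and not all replicates reaching 50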;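 also: 0% = plate neutral controls and 100% = maraviroc near 300 nM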
GSIS activator = primary screen for activators of insulin secretion dependent on glucose, INS-1E cells, GLuc reporter luminescence; INS-1E GLuc reporter insulin secretion, 2-3 h; activation, % at 16.6 µM; 370,000 compounds, 0.61% hits; AID 743287;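 active = lowest replicate activation of at least 40%, so every replicate reaches that level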;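 also: 0% = median of neutral control wells and 100% = median of IBMX positive control wells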
PAX8 reporter = PAX8 transcriptional activity inhibition | RMG-I TPO-luciferase reporter, SteadyGlo, 24 h | inhibition, % at 12.6 µM | 360,000 compounds, 1.2% hits | AID 652154;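 active = mean replicate inhibition at least 60% with every replicate also reaching 60%; inconclusive = only one of the two criteria is met; inactive = mean below 60% and not all replicates reaching 60%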;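 also: luciferase light reporting Pax8 driven TPO promoter activity; plate controls were median of neutral control wells for no effect and mitoxantrone controls for full effect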
dFosB activator = mouse delta FosB homodimer activation; 340,000 compounds, 0.99% hits; activation, % at 25 µM; purified delta FosB, TAMRA-CDK5 oligo fluorescence polarization; percent of positive-control signal above neutral wells; P13346; AID 493131;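 active = mean activation above about 17%, with every replicate also reaching it, limit read from the data, passing the limit was not always enough; inconclusive = only one of the two conditions met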
Target sequence (P13346 whole entry, looked up): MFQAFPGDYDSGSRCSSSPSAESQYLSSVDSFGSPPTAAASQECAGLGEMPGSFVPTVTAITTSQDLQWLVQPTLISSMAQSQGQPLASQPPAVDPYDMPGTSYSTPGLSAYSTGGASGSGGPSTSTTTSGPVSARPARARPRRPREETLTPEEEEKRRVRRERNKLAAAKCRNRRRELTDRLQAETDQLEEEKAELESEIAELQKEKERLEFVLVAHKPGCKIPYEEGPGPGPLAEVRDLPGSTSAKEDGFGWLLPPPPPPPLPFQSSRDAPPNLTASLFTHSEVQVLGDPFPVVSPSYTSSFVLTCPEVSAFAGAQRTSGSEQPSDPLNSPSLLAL
Starred values were filed as active, the others as inactive; ? = inconclusive; . = not tested or not shown; ! = not active in a repeat; [ ] = dose if it differs, or a comment.

SMILES | CDK5 p35 inh | Cneo AK release | HIV Env fusion | GSIS activator | PAX8 reporter | dFosB activator
CC(CCc1ccccc1)NCc1cccc2ccccc12 (stereo not given) | -1 | -2 | 66* | 31 | 19 | 1
O=C(C[C@H]1CC[C@@H]2[C@H](COC[C@H](O)CN2Cc2cccc(-c3ccncc3)c2)O1)N1CCOCC1 | . | -1 | 40[16.7 µM] | 9 | 1 | .
CCC(=O)N(C)C[C@@H]1Oc2cc(C#Cc3ccccc3)ccc2S(=O)(=O)N([C@@H](C)CO)C[C@H]1C | . | -2 | 59*[16.7 µM] | -18 | 23 | .
CCOC1=C2[C@H](c3ccc(CC)cc3)N(S(=O)(=O)c3ccc(C)cc3)C[C@H]2C(C#N)(C#N)C(C#N)(C#N)C1 | . | -6 | -91 | -12 | -7 | .
C[C@@H]1CN([C@@H](C)CO)C(=O)Cc2cc(NC(=O)Nc3cccc4ccccc34)ccc2O[C@@H]1CN(C)Cc1ccc(C(=O)O)cc1 | . | 115* | . | -17 | -33 | .
Cc1c(C(=O)OC2CCCC2)[nH]c2c1C(=O)CC(c1ccco1)C2 (stereo not given) | 1 | -1 | -411 | -6 | 76* | 2
CCOC(=O)c1ccc(S(=O)(=O)N2CCC(C(=O)Nc3nnc(C)o3)CC2)cc1 | -2 | 5 | -32 | 58* | -14 | 3
C=C1CC2(OC1=O)c1ccccc1CCc1ccccc12 | 1 | . | 39 | 2 | 71* | 3
C[C@@H]1CCCCO[C@@H](CN(C)Cc2ccc(C(F)(F)F)cc2)[C@@H](C)CN([C@@H](C)CO)C(=O)c2cc(NC(=O)Nc3ccccc3)ccc2O1 | . | -1 | 3[16.7 µM] | -19 | 58 | .
O=C(Nc1cccc(F)c1)N1CCCCN2[C@H](CO)[C@@H](c3ccc(-c4ccccc4F)cc3)[C@H]2C1 | . | 11 | . | -28 | 94* | .
C[C@H]1CN([C@@H](C)CO)C(=O)c2cccc(NC(=O)c3nc4ccccc4s3)c2O[C@H]1CN(C)Cc1ccc2c(c1)OCO2 | . | . | . | -34 | . | .
CC(C)NC(=O)Nc1cccc2c1O[C@H](CN(C)C(=O)Nc1ccccc1)[C@@H](C)CN([C@@H](C)CO)C2=O | . | -5 | 21[16.7 µM] | 4 | -21 | .
O=C1N(CCS(=O)(=O)c2ccccc2)Cc2ccccc2C[C@@]12N=C(c1ccc(OCCCO)cc1)O[C@H]2c1ccccc1 | . | 20 | 30[16.7 µM] | . | 94* | .
O=C(N/N=C/c1ccccc1)C(=O)N/N=C/c1ccccc1 | 1 | 2 | 3 | 2 | -6 | 4
O=C(CCCc1ccccc1)Nc1nncs1 | 0 | 2 | . | 22 | . | 1
CCc1ccccc1NC(=O)c1ccc2nc(N3CCOCC3)sc2c1 | 0 | -3 | 1 | 6 | -9 | -6
Oc1[nH]c2ccccc2c1N=Nc1ccc(F)cc1 | -1 | . | -108 | . | -112 | -1
COc1cccc(-c2ccc([C@@H]3[C@H]4CN(Cc5cncnc5)CCCCN4[C@H]3CO)cc2)c1 | . | -4 | . | 1 | -14 | .
COc1cccc2c1C(=O)c1c(O)c3c(c(O)c1C2=O)C[C@@](O)(C(C)=O)C[C@@H]3O[C@H]1C[C@H](N)[C@H](O)[C@H](C)O1 | 2 | -1 | . | . | 114* | -288
CCCCOc1ccc(/C=C/C(=O)OCC(=O)NC2CCS(=O)(=O)C2)cc1OCC (stereo not given) | 0 | . | -3 | 45* | . | -18
C[C@@H]1CN([C@H](C)CO)C(=O)c2cc(NC(=O)Nc3ccc(F)cc3)ccc2O[C@@H](C)CCCCO[C@@H]1CN(C)Cc1ccccc1 | . | 7 | -37[16.7 µM] | -14 | 12 | .
CCc1nc(N2[C@H](CO)[C@@H](c3ccccc3-c3ccc(F)cc3)[C@@H]2C#N)sc1C | . | . | . | -2 | . | .
CN1C(=O)c2cc(NC(=O)C3CCCC3)ccc2OC[C@H]2O[C@@H](CC(=O)O)CC[C@H]21 | . | . | . | 2 | -4 | .
CC(=O)N1N=C(c2ccc3ccccc3c2)OC1(C)C | 0 | -2 | -89 | -14 | -19 | -9
CC(C)COC(=O)N(C)C[C@H]1OCc2ccccc2-c2c(n(C)c3ccccc23)C(=O)N([C@H](C)CO)C[C@@H]1C | . | 5 | 62*[16.7 µM] | -1 | 39 | .
SMILES | CDK5 p35 inh | Cneo AK release | HIV Env fusion | GSIS activator | PAX8 reporter | dFosB activator
O=C(C[C@@H]1CC[C@@H](NC(=O)c2cccnc2)[C@@H](CO)O1)NCCN1CCCCC1 | . | 93* | 1[16.7 µM] | 15 | 8 | .
COc1ccc(NC(=O)N(C)C[C@H]2Oc3ncc(C#C[C@H](C)O)cc3C(=O)N([C@H](C)CO)C[C@@H]2C)cc1 | . | 1 | -30[16.7 µM] | 4 | . | .
C[C@H](CO)N1C[C@H](C)[C@H](CN(C)S(=O)(=O)c2ccc(Cl)cc2)Oc2c(NC(=O)NC3CCCCC3)cccc2C1=O | . | 0 | . | . | 92* | .
C[C@@H]1CCCCO[C@H](CN(C)Cc2ccncc2)[C@H](C)CN([C@@H](C)CO)C(=O)c2cc(NC(=O)Nc3ccc(C(F)(F)F)cc3)ccc2O1 | . | -2 | -6[16.7 µM] | 6 | 92* | .
O=C(N[C@@H]1CC[C@H](CCn2cc(C3(O)CCCC3)nn2)O[C@@H]1CO)C1CCC1 | . | 0 | 29[16.7 µM] | 3 | -4 | .
O=C(Nc1ccc(Cl)cc1)c1cc2c(cc1O)[nH]c1ccccc12 | 0 | 1 | 62* | -64 | -6 | -9
C[C@@H]1CCCCO[C@H](CN(C)C(=O)CCC(F)(F)F)[C@H](C)CN([C@@H](C)CO)C(=O)c2cc(NC(=O)Nc3ccc4c(c3)OCO4)ccc2O1 | . | 2 | 26[16.7 µM] | -4 | 68* | .
CC(=O)N1[C@@H]2CN(S(=O)(=O)c3ccccc3)c3ccccc3[C@@H]2[C@@H]1CO | . | -1 | . | 11 | -12 | .
Cc1cc(C)c(S(=O)(=O)c2c(C)cccc2C)c(OCC(C)C)n1 | -2 | -2 | 78* | . | . | -2
C[C@H](CO)N1C[C@H](C)[C@H](CN(C)Cc2ccc(C(=O)O)cc2)Oc2ccc(NC(=O)Nc3cccc4ccccc34)cc2C1=O | . | -1 | . | 18 | 18 | .
CCNC(=O)C1CCCN(C(=O)c2ccc(F)c(Cl)c2)CC1 (stereo not given) | . | 12 | 34 | 24 | 76* | .
Cc1noc(C)c1S(=O)(=O)Nc1ccc2c(c1)C(=O)N([C@@H](C)CO)C[C@H](C)[C@@H](CN(C)C(=O)Nc1ccccc1)O2 | . | 2 | 19[16.7 µM] | 20 | . | .
O=C(C[C@H]1CC[C@@H]2[C@H](COC[C@H](O)CN2Cc2ccc(C(F)(F)F)cc2)O1)N1CCc2ccccc2C1 | . | -1 | . | -24 | . | .
COC(=O)C1=C(C)N(Cc2cccc(C(F)(F)F)c2)C(=NCc2cc(OC)c(OC)c(OC)c2)NC1c1cccc(C(F)(F)F)c1 (stereo not given) | . | . | 13 | 15 | 85* | .
COc1cc(CC(=O)NC2CCCc3ccccc32)cc(OC)c1OC (stereo not given) | -2 | -3 | -1 | -9 | 0 | -6
CCCNC(=O)COC(=O)/C=C/c1ccco1 | 4 | . | . | 2 | 88* | 5
CSCCC(C(=O)N1CC2(C)CC1CC(C)(C)C2)N1C(=O)c2ccccc2C1=O (stereo not given) | 1 | -1 | 34* | . | 11 | -1
